In ChEMBL document CHEMBL3352176, “Synthesis and evaluation of novel dapsone-thalidomide hybrids for the treatment of type 2 leprosy reactions” (Bioorg Med Chem Lett, 2014):

What was measured:
L929 [1] = assay: Antiinflammatory activity against mouse L929 cells assessed as inhibition of LPS-induced TNFalpha production at 125 uM after 48 hrs; format: functional; conditions: L929, 48 h
Outline: (§1)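 Mouse L929 fibroblasts were stimulated with lipopolysaccharide and exposed to compounds at 15.62 µM and 125 µM. TNFα was quantified in culture supernatants in pg/mL and expressed as percent decrease versus stimulated cells. Thalidomide served as the reference control.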

[2] = Cytotoxicity against mouse L929 cells assessed as cell viability up to 150 uM; format: cell-based; conditions: read-out: Activity
Mus musculus = assay: Antinociceptive effect in mouse assessed as inhibition of acetic acid-induced abdominal constriction at 100 uM/kg, po; format: functional, Abdomen
L929 [3] = assay: Antiinflammatory activity against mouse L929 cells assessed as inhibition of LPS-induced TNFalpha production at 15.625 uM after 48 hrs; format: functional; conditions: L929, 48 h; outline: as §1
L929 [4] = assay: Antiinflammatory activity against mouse L929 cells assessed as inhibition of LPS-induced TNFalpha production after 48 hrs; format: functional, cell-based; outline: as §1
Salmonella typhimurium [5] = assay: Genotoxicity in Salmonella typhimurium TA100 assessed as mutagenic index at 16 umol/plate; format: toxicity, organism-based; conditions: salmonella enterica subsp. enterica serovar typhimurium
Mycobacterium leprae = assay: Antimycobacterial activity against Mycobacterium leprae inoculated in mouse model assessed as mean number of bacilli at 200 mg/kg, po 5 days/week for 4 weeks (reference value: 3.56 x 10^6 cells); format: functional
Salmonella typhimurium [6] = assay: Genotoxicity in Salmonella typhimurium TA100 assessed as mutagenic index at 32 umol/plate in presence of S9 liver extract; format: toxicity, organism-based, Liver S9 fraction; conditions: salmonella enterica subsp. enterica serovar typhimurium
Salmonella typhimurium [7] = assay: Genotoxicity in Salmonella typhimurium TA102 assessed as mutagenic index at 16 umol/plate in presence of S9 liver extract; format: toxicity, organism-based, Liver S9 fraction; conditions: salmonella enterica subsp. enterica serovar typhimurium
Salmonella typhimurium [8] = assay: Genotoxicity in Salmonella typhimurium TA102 assessed as mutagenic index at 8 umol/plate; format: toxicity, organism-based; conditions: salmonella enterica subsp. enterica serovar typhimurium
Salmonella typhimurium [9] = assay: Genotoxicity in Salmonella typhimurium TA102 assessed as mutagenic index at 16 umol/plate; format: toxicity, organism-based; conditions: salmonella enterica subsp. enterica serovar typhimurium
Salmonella typhimurium [10] = assay: Genotoxicity in Salmonella typhimurium TA102 assessed as mutagenic index at 2 umol/plate; format: toxicity, organism-based; conditions: salmonella enterica subsp. enterica serovar typhimurium
Salmonella typhimurium [11] = assay: Genotoxicity in Salmonella typhimurium TA100 assessed as mutagenic index at 32 umol/plate; format: toxicity, organism-based; conditions: salmonella enterica subsp. enterica serovar typhimurium
Salmonella typhimurium [12] = assay: Genotoxicity in Salmonella typhimurium TA102 assessed as mutagenic index at 32 umol/plate in presence of S9 liver extract; format: toxicity, organism-based, Liver S9 fraction; conditions: salmonella enterica subsp. enterica serovar typhimurium
Salmonella typhimurium [13] = assay: Genotoxicity in Salmonella typhimurium TA102 assessed as mutagenic index at 8 umol/plate in presence of S9 liver extract; format: toxicity, organism-based, Liver S9 fraction; conditions: salmonella enterica subsp. enterica serovar typhimurium
Salmonella typhimurium [14] = assay: Genotoxicity in Salmonella typhimurium TA102 assessed as mutagenic index at 4 umol/plate in presence of S9 liver extract; format: toxicity, organism-based, Liver S9 fraction; conditions: salmonella enterica subsp. enterica serovar typhimurium
Salmonella typhimurium [15] = assay: Genotoxicity in Salmonella typhimurium TA100 assessed as mutagenic index at 4 umol/plate; format: toxicity, organism-based; conditions: salmonella enterica subsp. enterica serovar typhimurium
Salmonella typhimurium [16] = assay: Genotoxicity in Salmonella typhimurium TA102 assessed as mutagenic index at 4 umol/plate; format: toxicity, organism-based; conditions: salmonella enterica subsp. enterica serovar typhimurium
Salmonella typhimurium [17] = assay: Genotoxicity in Salmonella typhimurium TA100 assessed as mutagenic index at 16 umol/plate in presence of S9 liver extract; format: toxicity, organism-based, Liver S9 fraction; conditions: salmonella enterica subsp. enterica serovar typhimurium
Salmonella typhimurium [18] = assay: Genotoxicity in Salmonella typhimurium TA102 assessed as mutagenic index at 2 umol/plate in presence of S9 liver extract; format: toxicity, organism-based, Liver S9 fraction; conditions: salmonella enterica subsp. enterica serovar typhimurium
Salmonella typhimurium [19] = assay: Genotoxicity in Salmonella typhimurium TA100 assessed as mutagenic index at 8 umol/plate in presence of S9 liver extract; format: toxicity, organism-based, Liver S9 fraction; conditions: salmonella enterica subsp. enterica serovar typhimurium
Salmonella typhimurium [20] = assay: Genotoxicity in Salmonella typhimurium TA102 assessed as mutagenic index at 32 umol/plate; format: toxicity, organism-based; conditions: salmonella enterica subsp. enterica serovar typhimurium
Salmonella typhimurium [21] = assay: Genotoxicity in Salmonella typhimurium TA100 assessed as mutagenic index at 8 umol/plate; format: toxicity, organism-based; conditions: salmonella enterica subsp. enterica serovar typhimurium
Salmonella typhimurium [22] = assay: Genotoxicity in Salmonella typhimurium TA100 assessed as mutagenic index at 2 umol/plate in presence of S9 liver extract; format: toxicity, organism-based, Liver S9 fraction; conditions: salmonella enterica subsp. enterica serovar typhimurium
Salmonella typhimurium [23] = assay: Genotoxicity in Salmonella typhimurium TA100 assessed as mutagenic index at 2 umol/plate; format: toxicity, organism-based; conditions: salmonella enterica subsp. enterica serovar typhimurium
Salmonella typhimurium [24] = assay: Genotoxicity in Salmonella typhimurium TA100 assessed as mutagenic index at 4 umol/plate in presence of S9 liver extract; format: toxicity, organism-based, Liver S9 fraction; conditions: salmonella enterica subsp. enterica serovar typhimurium
Salmonella typhimurium [25] = assay: Genotoxicity in Salmonella typhimurium TA102 at 3 ug/plate assessed as number of revertants per plate (reference value: 301 +/- 5.2 no unit); format: toxicity, organism-based; conditions: salmonella enterica subsp. enterica serovar typhimurium
Salmonella typhimurium [26] = assay: Genotoxicity in Salmonella typhimurium TA100 at 1.25 ug/plate assessed as number of revertants per plate in presence of S9 liver extract (reference value: 128.9 +/- 7.3 no unit); format: toxicity, organism-based, Liver S9 fraction; conditions: salmonella enterica subsp. enterica serovar typhimurium

With `Nc1ccc(NS(=O)(=O)c2ccc(N3C(=O)c4ccccc4C3=O)cc2)cc1` the inhibition at 125 µM (L929 [1]) was 40.6%, the viability [2] was > 90% and the “inhibition (INH)” value (Mus musculus) was 35.2%. For the same compound, the inhibition at 15.625 µM (L929 [3]) was 28.8% and the inhibition (L929 [4]) was “Dose-dependent effect”.

In the case of `N=C(N)NS(=O)(=O)c1ccc(N2C(=O)c3ccccc3C2=O)cc1`, the inhibition at 125 µM (L929 [1]) is reported as 7.24%, the viability [2] is reported as > 90% and the “inhibition (INH)” value (Mus musculus) is reported as 29.63%. The inhibition at 15.625 µM (L929 [3]) was 0% and the inhibition (L929 [4]) was “Dose-dependent effect”.

With `O=C1c2ccccc2C(=O)N1c1ccc(S(=O)(=O)Nc2ccccn2)cc1` the inhibition at 125 µM (L929 [1]) was 66.6%, the viability [2] was > 90% and the “inhibition (INH)” value (Mus musculus) was 49.8%. The inhibition at 15.625 µM (L929 [3]) was 26.5% and the inhibition (L929 [4]) was “Dose-dependent effect”.

For `O=C1c2ccccc2C(=O)N1c1ccc(S(=O)(=O)Nc2ncccn2)cc1`, the inhibition at 125 µM (L929 [1]) was 79.3%, the viability [2] was > 90% and the “inhibition (INH)” value (Mus musculus) was 39.1%. The inhibition at 15.625 µM (L929 [3]) was 33.7% and the inhibition (L929 [4]) was “Dose-dependent effect”.

With `Cc1cc(NS(=O)(=O)c2ccc(N3C(=O)c4ccccc4C3=O)cc2)no1` the inhibition at 125 µM (L929 [1]) was 34.1%, the viability [2] was > 90% and the “inhibition (INH)” value (Mus musculus) was 17.9%. For the same compound, the inhibition at 15.625 µM (L929 [3]) was 16.2% and the inhibition (L929 [4]) was “Dose-dependent effect”.

With `COc1cnc(NS(=O)(=O)c2ccc(N3C(=O)c4ccccc4C3=O)cc2)nc1` the inhibition at 125 µM (L929 [1]) was 80.8%, the viability [2] was > 90% and the “inhibition (INH)” value (Mus musculus) was 27.57%. The inhibition at 15.625 µM (L929 [3]) was 73.5% and the inhibition (L929 [4]) was “Dose-dependent effect”.

For `Cc1ccnc(NS(=O)(=O)c2ccc(N3C(=O)c4ccccc4C3=O)cc2)n1`, the Activity (Salmonella typhimurium [5]) was 1.61, the inhibition at 125 µM (L929 [1]) was 87.8% and the Activity (Mycobacterium leprae) was 2500000. For the same compound, the Activity (Salmonella typhimurium [6]) was 1.59, the Activity (Salmonella typhimurium [7]) was 1.31 and the Activity (Salmonella typhimurium [8]) was 1.26. For the same compound, the viability [2] was > 90%, the Activity (Salmonella typhimurium [9]) was 1.36 and the Activity (Salmonella typhimurium [10]) was 1.08. The “inhibition (INH)” value (Mus musculus) was 34.15%, the Activity (Salmonella typhimurium [11]) was 1.59 and the Activity (Salmonella typhimurium [12]) was 1.38. For the same compound, the Activity (Salmonella typhimurium [13]) was 1.24, the Activity (Salmonella typhimurium [14]) was 1.17 and the Activity (Salmonella typhimurium [15]) was 1.19. It also gave an Activity (Salmonella typhimurium [16]) of 1.22, an inhibition at 15.625 µM (L929 [3]) of 86.3% and an Activity (Salmonella typhimurium [17]) of 1.64. The Activity (Salmonella typhimurium [18]) was 1.07, the Activity (Salmonella typhimurium [19]) was 1.33 and the Activity (Salmonella typhimurium [20]) was 1.4. For the same compound, the Activity (Salmonella typhimurium [21]) was 1.33, the inhibition (L929 [4]) was “Dose-dependent effect” and the Activity (Salmonella typhimurium [22]) was 1.08. The Activity (Salmonella typhimurium [23]) was 1.07 and the Activity (Salmonella typhimurium [24]) was 1.21.

For `Cc1cc(C)nc(NS(=O)(=O)c2ccc(N3C(=O)c4ccccc4C3=O)cc2)n1`, the inhibition at 125 µM (L929 [1]) was 81.3%, the viability [2] was > 90% and the “inhibition (INH)” value (Mus musculus) was 27.37%. The inhibition at 15.625 µM (L929 [3]) was 53.9% and the inhibition (L929 [4]) was “Dose-dependent effect”.

`COc1cccc2c1C(=O)c1c(O)c3c(c(O)c1C2=O)C[C@@](O)(C(C)=O)C[C@@H]3O[C@H]1C[C@H](N)[C@H](O)[C@H](C)O1` [DAUNORUBICIN] showed an Activity (Salmonella typhimurium [25]) of 902.

With `Nc1ccc2cc3ccccc3cc2c1` [2-AMINOANTHRACENE] the Activity (Salmonella typhimurium [26]) was 2540.

With `O=C1CCC(N2C(=O)c3ccccc3C2=O)C(=O)N1` (stereo not drawn) [THALIDOMIDE] the inhibition at 125 µM (L929 [1]) was 42.8%, the Activity (Mycobacterium leprae) was 4600000 and the “inhibition (INH)” value (Mus musculus) was 42.2%. It also gave an inhibition at 15.625 µM (L929 [3]) of 35.4%.

In the case of `Cc1c(N(C)CS(=O)(=O)O)c(=O)n(-c2ccccc2)n1C` [METAMIZOLE], the “inhibition (INH)” value (Mus musculus) is reported as 33.5%.

In the case of `NS(=O)(=O)c1ccc(N2C(=O)c3ccccc3C2=O)cc1`, the inhibition at 125 µM (L929 [1]) is reported as 70.7%, the viability [2] is reported as > 90% and the “inhibition (INH)” value (Mus musculus) is reported as 26.75%. The inhibition at 15.625 µM (L929 [3]) was 53% and the inhibition (L929 [4]) was “Dose-dependent effect”.
